Experimental findings from ChEMBL document CHEMBL1144688, “Gentisyl alcohol derivatives from the marine-derived fungus Penicillium terrestre” (J Nat Prod, 2008) are described below.

One assay relates to HL-60. Briefly: Cytotoxicity against human HL60 cells by MTT assay. In kind it is functional, cell-based. The method, boiled down:
(§1)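 Cells at 5 × 10^4 cells/mL were preincubated for 24 h, then exposed to compounds in MeOH at various concentrations for 72 h. MTT (5 mg/mL) was added for 4 h, the formazan was dissolved in DMSO, and absorbance was read at 540 nm.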
In general terms: Tetrazolium dyes change colour on reduction, which living cells bring about.

The subject of a further assay is MOLT-4. Nature of the assay: Cytotoxicity against human MOLT4 cells by MTT assay. It is filed as functional, cell-based. In outline:
as §1

The next assay deals with A549. Briefly: Cytotoxicity against human A549 cells by SRB method. In kind it is functional, cell-based. The method, boiled down: (§2)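 Cells were plated at 2 × 10^5 cells/mL and treated with test compounds in MeOH over a concentration range for 24 h. They were then fixed with 12% TCA, stained with 0.4% SRB and read at 515 nm. IC50 was taken from the linear portion of log dose–response curves.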
In general terms: In SRB staining, fixed cells bind dye roughly in proportion to their protein.

The test system of another assay is Bel-7402. Nature of the assay: Cytotoxicity against human BEL-7402 cells by SRB method. It is filed as functional, cell-based. In outline: as §2
Assay [1] in a line: DPPH radical scavenging activity. In kind it is functional. The method, boiled down: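 Samples dissolved in MeOH were mixed with methanolic DPPH, shaken and left for 30 min. Absorbance was read at 520 nm and percent inhibition calculated. IC50 is the concentration that scavenges 50% of the DPPH radicals.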
Background: The DPPH test is a chemical assay of radical scavenging.

For assay [2], the target named is Proto-oncogene tyrosine-protein kinase Src (Homo sapiens) (UniProt P12931). Briefly: Inhibition of Src kinase at 10 uM by ELISA. In outline: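 ELISA on plates precoated with 20 µg/mL poly(Glu,Tyr)4:1, using purified kinase and 5 µM ATP in 50 mM HEPES pH 7.4 with MgCl2, MnCl2, Na3VO4 and DTT, for 1 h at 37 °C. Phosphotyrosine was detected with PY99 antibody, then HRP anti-mouse IgG and o-phenylenediamine/H2O2, read at 490 nm. Inhibition was calculated against the 1% DMSO control, in duplicate.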
Sequence of Proto-oncogene tyrosine-protein kinase Src (Homo sapiens) (P12931 2-536 limits assumed): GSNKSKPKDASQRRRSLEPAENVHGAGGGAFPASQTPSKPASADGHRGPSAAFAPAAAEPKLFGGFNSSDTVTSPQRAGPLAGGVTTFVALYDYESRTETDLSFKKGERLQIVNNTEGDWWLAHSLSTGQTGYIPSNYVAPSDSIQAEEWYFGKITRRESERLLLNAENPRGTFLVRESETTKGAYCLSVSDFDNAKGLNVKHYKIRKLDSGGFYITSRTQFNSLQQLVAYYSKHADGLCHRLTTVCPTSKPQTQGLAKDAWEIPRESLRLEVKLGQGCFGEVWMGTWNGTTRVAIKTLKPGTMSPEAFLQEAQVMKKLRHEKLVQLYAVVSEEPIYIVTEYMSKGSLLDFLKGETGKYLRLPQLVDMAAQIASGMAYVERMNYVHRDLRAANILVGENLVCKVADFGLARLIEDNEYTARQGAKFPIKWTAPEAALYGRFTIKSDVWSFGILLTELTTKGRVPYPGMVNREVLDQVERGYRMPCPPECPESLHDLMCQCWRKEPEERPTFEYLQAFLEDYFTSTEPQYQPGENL

Assay [3] concerns the target Vascular endothelial growth factor receptor 2 (Homo sapiens) (UniProt P35968). The following applies: at 10 µM.

By pIC50 is commonly meant the IC50 on a negative log10 scale, so that one unit is a factor of ten. Read a high pIC50 as a small IC50. Usually inhibition stands for the relative decrease from the control value, in per cent. High values mean strong suppression, low ones little suppression.

Each structure is given as a SMILES string. pIC50: −log10 of the molar value.

Sequence of Vascular endothelial growth factor receptor 2 (Homo sapiens) (P35968 whole entry): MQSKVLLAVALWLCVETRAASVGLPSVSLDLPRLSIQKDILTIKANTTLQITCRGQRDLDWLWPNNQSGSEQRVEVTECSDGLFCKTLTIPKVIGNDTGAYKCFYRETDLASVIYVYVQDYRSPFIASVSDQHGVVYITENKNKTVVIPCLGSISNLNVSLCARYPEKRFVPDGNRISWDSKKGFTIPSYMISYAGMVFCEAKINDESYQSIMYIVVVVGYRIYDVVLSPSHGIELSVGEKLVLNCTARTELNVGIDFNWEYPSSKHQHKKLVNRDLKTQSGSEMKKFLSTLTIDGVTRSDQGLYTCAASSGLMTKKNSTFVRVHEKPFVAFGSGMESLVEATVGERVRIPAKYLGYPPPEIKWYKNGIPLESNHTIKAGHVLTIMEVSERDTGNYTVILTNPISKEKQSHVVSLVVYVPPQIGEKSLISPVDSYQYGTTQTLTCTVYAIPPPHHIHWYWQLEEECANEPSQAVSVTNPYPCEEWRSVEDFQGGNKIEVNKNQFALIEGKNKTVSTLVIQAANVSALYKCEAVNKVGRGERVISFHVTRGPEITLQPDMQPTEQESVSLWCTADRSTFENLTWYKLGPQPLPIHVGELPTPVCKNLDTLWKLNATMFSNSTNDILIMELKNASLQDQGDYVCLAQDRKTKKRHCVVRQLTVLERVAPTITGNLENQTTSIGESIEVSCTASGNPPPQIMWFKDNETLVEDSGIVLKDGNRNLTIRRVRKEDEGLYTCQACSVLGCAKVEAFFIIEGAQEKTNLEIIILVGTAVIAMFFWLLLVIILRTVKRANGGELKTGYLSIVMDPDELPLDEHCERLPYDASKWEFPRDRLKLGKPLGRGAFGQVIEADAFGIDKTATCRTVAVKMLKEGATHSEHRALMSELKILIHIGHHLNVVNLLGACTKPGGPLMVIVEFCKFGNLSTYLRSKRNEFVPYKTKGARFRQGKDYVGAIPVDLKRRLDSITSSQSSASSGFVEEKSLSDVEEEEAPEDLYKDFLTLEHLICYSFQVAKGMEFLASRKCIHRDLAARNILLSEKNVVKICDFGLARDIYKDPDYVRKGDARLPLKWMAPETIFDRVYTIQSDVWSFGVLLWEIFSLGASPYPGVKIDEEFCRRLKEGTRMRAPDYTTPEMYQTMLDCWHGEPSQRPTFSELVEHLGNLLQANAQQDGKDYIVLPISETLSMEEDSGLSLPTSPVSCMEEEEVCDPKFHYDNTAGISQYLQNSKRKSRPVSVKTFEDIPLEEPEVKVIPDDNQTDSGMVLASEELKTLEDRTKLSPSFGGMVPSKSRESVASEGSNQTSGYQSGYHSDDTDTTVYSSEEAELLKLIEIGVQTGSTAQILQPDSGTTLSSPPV

Regarding `COCc1cc(O)c(Cc2cc(O)c(Cc3cc(O)ccc3O)cc2O)cc1O`, the pIC50 is 4.48 in the assay with HL-60; 5.26 with MOLT-4; 4.63 in the assay on A549; 4.24 in the assay with Bel-7402; 5.59 in assay [1].

With `OCc1cc(OCc2cc(O)ccc2O)ccc1O`, the pIC50 in the assay on HL-60 is 4.26; in the assay on MOLT-4 it was 5.19; in the assay with A549 it was 5.02; in the assay with Bel-7402, 4.23; in assay [1], 5.21.

`OCc1cc(O)c(Cc2cc(O)ccc2O)c(Cl)c1O`: the pIC50 in the assay on HL-60 was 5.29; in the assay on MOLT-4, 5.19; in the assay with A549 it was 5.24; with Bel-7402, 5.22; in assay [1], 5.39. Besides, the inhibition was 35.9% in assay [2] and 31.8% in assay [3].

`OCc1cc(OCc2cc(O)ccc2O)cc(Cl)c1O`: the pIC50 is 5.28 in the assay with HL-60; 5.26 with MOLT-4; 4.84 with A549; 4.41 in the assay with Bel-7402; 5.36 in assay [1].

With `Oc1ccc(O)c(COCc2cc(O)ccc2O)c1`, the pIC50 in the assay on HL-60 was 5.26; in the assay with MOLT-4, 5.25; in the assay with A549, 4.74; in the assay with Bel-7402, 4.24; in assay [1], 5.34.

`Oc1ccc(O)c(COCc2cc(O)cc(Cl)c2O)c1`: the pIC50 is 5.21 in the assay with HL-60; 5.24 with MOLT-4; 4.74 with A549; 4.21 in the assay with Bel-7402; 5.37 in assay [1].

For `OCc1c(O)c(Cl)cc(O)c1Cc1cc(O)ccc1O`, the pIC50 with HL-60 is 4.26; in the assay with MOLT-4 it was 4.24; in the assay with A549, 4.86; in the assay with Bel-7402 it was 4.20; in assay [1], 5.28.

In the case of `COCc1cc(O)ccc1O`, the pIC50 in the assay with HL-60 is 4.23; in the assay on MOLT-4 it was 4.06; in the assay with A549, less than 4.00; in the assay on Bel-7402 it was less than 4.00; in assay [1], 5.01.

With `COCc1cc(O)c(Cc2cc(O)ccc2O)cc1O`, the pIC50 in the assay on HL-60 was 5.20; in the assay with MOLT-4, 5.24; with A549, 4.47; with Bel-7402 it was 4.21; in assay [1] it was 5.20.

`COCc1cc(O)cc(Cl)c1O`: the pIC50 with HL-60 is 5.17; in the assay on MOLT-4 it was 4.19; in the assay with A549, 4.25; with Bel-7402 it was 4.24; in assay [1], 5.07.
